Results: ChEMBL document CHEMBL1134739, “Synthesis, biological activity and comparative analysis of DNA binding affinities and human DNA topoisomerase I inhibitory activities of novel 12-alkoxy-benzo[c]phenanthridinium salts” (Bioorg Med Chem Lett, 2001)

Legend:
[1] = test system: Caov-3 cell line; assay: (§1) Compound was tested for cytotoxicity against CaOv3 human solid tumor cell line; format: functional, cell-based
Outline: (§2)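 MTT assay: drugs added 24 h after plating at nine concentrations; cells grown 72 h with drug, then MTT (2.5 mg/mL solution in PBS) added for 3 h. Formazan dissolved in DMSO, absorbance read at 570 nm. IC50 taken from dose/inhibition curves.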

[2] = test system: HT-29; assay: (§3) Compound was tested for cytotoxicity against HT-29 human solid tumor cell line; format: functional, cell-based; outline: as §2
[3] = test system: MCF7; assay: (§4) Compound was tested for cytotoxicity against MCF-7 human solid tumor cell line; format: functional, cell-based; outline: as §2
[4] = test system: Nucleic Acid; assay: Compound was tested for its binding affinity towards calf thymus DNA; format: nucleic-acid assay; details: Bos taurus
Outline: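 Calf thymus DNA concentration set using a molar extinction coefficient of 13,200 M^-1 cm^-1. Binding was followed by recording UV–vis spectra.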

[5] = test system: A549; assay: (§5) Compound was tested for cytotoxicity against A-549 human solid tumor cell line; format: functional, cell-based; outline: as §2
[6] = test system: Nucleic Acid; assay: Compound was tested for its binding affinity towards poly(GC); format: nucleic-acid assay
Outline: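 Double-stranded poly(dG-dC)·poly(dG-dC) concentration set using a molar extinction coefficient of 13,200 M^-1 cm^-1. Binding was followed by recording UV–vis spectra.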

[7] = test system: Nucleic Acid; assay: Compound was tested for its binding affinity towards poly(AT); format: nucleic-acid assay
Outline: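 Double-stranded poly(dA-dT)·poly(dA-dT) concentration set using a molar extinction coefficient of 13,900 M^-1 cm^-1. Binding was followed by recording UV–vis spectra.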

[8] = test system: Caov-3 cell line; assay: as §1; format: functional; outline: as §2
[9] = test system: HT-29; assay: as §3; format: functional
[10] = test system: MCF7; assay: Compound was tested for cytotoxicity against MCF-7 human solid tumor cell line; NA=Not active; format: functional, cell-based
Outline: (§6)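 MTT assay on adherent solid tumor lines. Drug added 24 h after plating at nine concentrations, then 72 h growth with drug. MTT (2.5 mg/mL solution in PBS) added for 3 h, medium aspirated, formazan dissolved in DMSO, absorbance read at 570 nm. IC50 taken from dose/inhibition curves.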

[11] = test system: Caov-3 cell line; assay: Compound was tested for cytotoxicity against CaOv3 human solid tumor cell line; NA=Not active; format: functional, cell-based; outline: as §6
[12] = test system: MCF7; assay: as §4; format: functional
[13] = test system: A549; assay: as §5; format: functional

K [4] [M⁻¹] | K [6] [M⁻¹] | K [7] [M⁻¹] | Compound | IC50 [1] [nM] | IC30 [2] [µM] | IC50 [3] [µM] | IC50 [5] [nM] | IC30 [8] [µM] | IC30 [9] [µM] | IC50 [10] | IC50 [11] | IC30 [12] [µM] | IC30 [13] [µM]
250000 | 53000 | 50000 | CCOc1cc2c3cc(OC)c(OC)cc3c[n+](C)c2c2cc(OC)c(OS(C)(=O)=O)cc12.CS(=O)(=O)[O-] | – | – | – | 500 | – | 1 | Not Active | Not Active | – | –
250000 | 60000 | 300000 | CCOc1cc2c3cc(OC)c(OC)cc3c[n+](C)c2c2cc(OC)c(O)cc12.[I-] | – | 5 | – | – | – | – | Not Active | Not Active | – | –

Further lines, the compound ahead of its results:

Compound | K [4] [M⁻¹] | K [6] [M⁻¹] | K [7] [M⁻¹] | IC50 [1] [nM] | IC30 [2] [µM] | IC50 [3] [µM] | IC50 [5] [nM] | IC30 [8] [µM] | IC30 [9] [µM] | IC50 [10] | IC50 [11] | IC30 [12] [µM] | IC30 [13] [µM]
COc1cc2c(ccc3c4cc(OC)c(OC)cc4c[n+](C)c23)cc1O [FAGARONINE] | 1e+06 | 1.1e+06 | 1e+06 | 500 | 9 | 4 | 100 | – | – | – | – | – | –
CCOc1cc2c3cc(OC)c(OC)cc3c[n+](C)c2c2cc(OC)c(OC)cc12 | 250000 | 100000 | 2.5e+06 | – | 2 | 2 | 80 | 0.5 | – | – | – | – | –
CCOc1cc2c3cc(OC)c(OC)cc3c(C)[n+](C)c2c2cc(OC)c(OC)cc12 | 700000 | 50000 | 700000 | – | – | – | – | 10 | 9 | – | – | 1 | 10
